# Reference: ChEMBL document CHEMBL4043125, “Design, synthesis, and pharmacological evaluation of a novel series of hormone sensitive lipase inhibitor” (Bioorg Med Chem, 2017)
# Activity calls are given as the source filed them. No cut-off for these calls is given here.
# Columns and labels:
# [1] = target: T1, Hormone-sensitive lipase (Rattus norvegicus, UniProt P15304); test: Inhibition of HSL in rat adipocytes assessed as reduction in lipolysis by measuring glycerol concentration incubated for 30 mins by spectrophotometric analysis; assay type: cell-based
# T1 sequence (P15304 whole entry): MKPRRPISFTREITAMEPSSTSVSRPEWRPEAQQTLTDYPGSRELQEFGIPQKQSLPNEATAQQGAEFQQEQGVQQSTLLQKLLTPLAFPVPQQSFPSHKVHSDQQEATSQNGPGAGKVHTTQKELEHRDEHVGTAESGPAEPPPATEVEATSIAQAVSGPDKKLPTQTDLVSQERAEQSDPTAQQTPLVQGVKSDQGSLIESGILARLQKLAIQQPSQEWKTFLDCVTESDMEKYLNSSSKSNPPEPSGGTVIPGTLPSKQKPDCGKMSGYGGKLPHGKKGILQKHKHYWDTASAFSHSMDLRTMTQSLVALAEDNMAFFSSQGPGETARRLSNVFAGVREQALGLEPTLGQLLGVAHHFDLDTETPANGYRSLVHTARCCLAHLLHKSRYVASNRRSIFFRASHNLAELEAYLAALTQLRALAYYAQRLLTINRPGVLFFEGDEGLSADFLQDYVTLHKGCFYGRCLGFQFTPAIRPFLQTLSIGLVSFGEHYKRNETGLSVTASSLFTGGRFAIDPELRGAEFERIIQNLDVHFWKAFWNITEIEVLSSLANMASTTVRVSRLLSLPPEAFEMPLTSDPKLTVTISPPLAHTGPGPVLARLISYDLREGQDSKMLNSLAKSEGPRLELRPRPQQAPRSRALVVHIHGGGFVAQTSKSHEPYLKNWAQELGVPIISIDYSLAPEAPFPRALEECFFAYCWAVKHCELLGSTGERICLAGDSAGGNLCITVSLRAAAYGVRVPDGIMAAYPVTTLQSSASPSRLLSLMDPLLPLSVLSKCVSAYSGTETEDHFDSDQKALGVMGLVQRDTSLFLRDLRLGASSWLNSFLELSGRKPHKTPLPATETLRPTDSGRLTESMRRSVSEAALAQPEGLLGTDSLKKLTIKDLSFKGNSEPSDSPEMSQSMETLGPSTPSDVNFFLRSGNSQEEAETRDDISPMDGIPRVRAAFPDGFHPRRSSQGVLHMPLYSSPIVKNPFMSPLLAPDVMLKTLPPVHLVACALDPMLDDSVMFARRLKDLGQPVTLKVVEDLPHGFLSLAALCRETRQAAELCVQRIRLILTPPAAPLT
# Method in brief: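 Rat subcutaneous white adipocytes, differentiated 7 days, washed in lipolysis buffer (pH 7.0, with glucose, HEPES, adenosine, 1% BSA). Compound dilutions in DMSO added, 30 min at 37°C, 5% CO2. Supernatant glycerol measured with a free glycerol kit at 540 nm. Triplicate; IC50 from nonlinear curve fitting.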
# [2] = target: Acetylcholinesterase (Homo sapiens) (UniProt P22303); test: Inhibition of AChE (unknown origin) at 10 uM using acetylthiocholine iodide as substrate preincubated for 10 mins followed by substrate addition measured after 15 mins by spectrophotometric analysis relative to control
# Method in brief: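 Enzyme (100 U/mL) preincubated with inhibitor 10 min at room temperature, then mixed with 0.1 M potassium phosphate-HCl pH 8.0, acetylthiocholin iodide (final 500 μM) and DTNB; incubated 15 min at 37°C with shaking. Absorbance at 405 nm read at 0 and 15 min. Tested at 1, 10 and 100 μM.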
# [3] = target: Cholinesterase (Homo sapiens) (UniProt P06276); test: Inhibition of BuChE (unknown origin) at 10 uM using S-butyrylthiocholin iodide as substrate preincubated for 10 mins followed by substrate addition measured after 15 mins by spectrophotometric analysis relative to control
# Method in brief: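 Enzyme (100 U/mL) preincubated with inhibitor 10 min at room temperature, then mixed with 0.1 M potassium phosphate-HCl pH 8.0, S-butyrylthiocholin iodide (final 1000 μM) and DTNB; incubated 15 min at 37°C with shaking. Absorbance at 405 nm read at 0 and 15 min. Tested at 1, 10 and 100 μM.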
# [4] = 1-octanol/phosphate buffered saline distribution coefficient, log D of the compound at 200 uM at pH 7.4 after 30 mins by shake flask based HPLC/LC-MS analysis; assay type: physicochemical
# Method in brief: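 Shake-flask LogD: PBS and 1-octanol pre-saturated by shaking and standing overnight. Compound at 200 μM in either phase, equal volume of the other added, shaken 30 min at room temperature, centrifuged 2100 g 5 min. Both phases quantified by HPLC and LC-MS. LogD7.4 = log(octanol peak area/PBS peak area).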
# [5] = Aqueous solubility of the compound in Japanese pharmacopoeia first fluid at pH 1.2 after 4 hrs by HPLC/UV analysis; assay type: physicochemical
# Method in brief: (§1)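 Solubility: DMSO sample solution freeze-dried. Residue stirred at 1700 rpm for 4 h in JP first fluid (pH 1.2), JP second fluid (pH 6.8) or FaSSIF. Filtered, filtrate diluted in DMSO, quantified by HPLC-UV against a per-sample calibration curve.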
# [6] = Aqueous solubility of the compound in Japanese pharmacopoeia second fluid at pH 6.8 after 4 hrs by HPLC/UV analysis; assay type: physicochemical; method in brief: as §1
# [7] = Aqueous solubility of the compound in FaSSIF after 4 hrs by HPLC/UV analysis; assay type: physicochemical; method in brief: as §1
# [8] = target: T2, Hormone-sensitive lipase (Homo sapiens, UniProt Q05469); test: Inhibition of recombinant human HSL expressed in baculovirus infected sf9 insect cells using PNPB as substrate after 5 mins by spectrophotometric analysis
# T2 sequence (Q05469 whole entry): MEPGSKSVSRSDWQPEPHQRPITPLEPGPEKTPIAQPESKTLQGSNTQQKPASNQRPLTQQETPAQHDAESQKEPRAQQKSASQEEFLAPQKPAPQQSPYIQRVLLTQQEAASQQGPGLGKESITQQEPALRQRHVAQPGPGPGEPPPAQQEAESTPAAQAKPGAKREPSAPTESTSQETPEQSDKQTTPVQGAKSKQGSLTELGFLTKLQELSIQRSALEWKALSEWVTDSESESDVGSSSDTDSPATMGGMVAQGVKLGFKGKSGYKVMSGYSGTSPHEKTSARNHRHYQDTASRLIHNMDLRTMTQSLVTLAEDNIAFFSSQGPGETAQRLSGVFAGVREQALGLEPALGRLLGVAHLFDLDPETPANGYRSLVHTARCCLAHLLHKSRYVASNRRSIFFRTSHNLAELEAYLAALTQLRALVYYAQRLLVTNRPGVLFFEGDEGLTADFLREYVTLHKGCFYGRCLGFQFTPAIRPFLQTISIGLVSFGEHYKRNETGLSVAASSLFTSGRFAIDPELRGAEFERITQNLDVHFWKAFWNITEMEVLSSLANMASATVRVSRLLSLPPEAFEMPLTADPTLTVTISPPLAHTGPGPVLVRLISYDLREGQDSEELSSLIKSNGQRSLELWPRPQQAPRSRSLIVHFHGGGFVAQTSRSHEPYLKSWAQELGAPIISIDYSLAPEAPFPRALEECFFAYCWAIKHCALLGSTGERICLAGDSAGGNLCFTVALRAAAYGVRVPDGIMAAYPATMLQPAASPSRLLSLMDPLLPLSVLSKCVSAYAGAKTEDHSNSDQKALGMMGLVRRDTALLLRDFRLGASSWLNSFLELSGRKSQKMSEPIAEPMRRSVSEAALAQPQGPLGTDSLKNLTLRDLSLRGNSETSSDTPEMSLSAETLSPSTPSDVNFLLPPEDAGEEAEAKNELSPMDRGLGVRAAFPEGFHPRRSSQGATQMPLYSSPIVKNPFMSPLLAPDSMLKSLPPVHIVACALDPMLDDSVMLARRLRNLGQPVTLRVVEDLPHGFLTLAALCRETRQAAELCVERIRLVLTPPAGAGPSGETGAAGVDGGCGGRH
# [9] = tested on: Rattus norvegicus; test: Antilipolytic activity in Wistar rat assessed as reduction in plasma glycerol AUC (0 to 7 hrs) at 10 mg/kg, po by spectrophotometric analysis; assay type: functional, organism-based
# Method in brief: (§2)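 Male Wistar rats, 8 weeks, fasted overnight. Dosed orally in 0.5% (w/v) methylcellulose, with vehicle controls (n = 4) and treated groups (n = 3). Tail-vein EDTA blood taken pre-dose and at 0.5, 1, 3, 5, 7 h. Plasma glycerol read with a free glycerol kit. Reduction in glycerol AUC0–7h versus vehicle expressed relative to a reference inhibitor group; mean ± SEM.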
# [10] = Effective permeability of the compound in prisma HT buffer at 10 mM at pH 5 after 4 hrs by PAMPA; assay type: physicochemical; settings: read-out: Peff
# Method in brief: (§3)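 PAMPA: filter coated with GIT-0 lipid. 10 mM DMSO stock diluted into Prisma HT buffer to give 5 µM donor solution (0.05% DMSO) at pH 5.0 or 7.4. Acceptor sink buffer used. Incubated 4 h at 25°C. Both compartments quantified by LC-MS/MS to derive the permeability coefficient.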
# [11] = Effective permeability of the compound in prisma HT buffer at 10 mM at pH 7.4 after 4 hrs by PAMPA; assay type: physicochemical; settings: read-out: Peff; method in brief: as §3
# [12] = Cmax in rat at 3 mg/kg, po by LC-MS/MS analysis; assay type: ADME, organism-based; set-up: dose 3 mg/kg, route oral; settings: in vivo
# [13] = AUC (0 to 7 hrs) in rat at 3 mg/kg, po by LC-MS/MS analysis; assay type: ADME, organism-based; set-up: time < 7 hr, dose 3 mg/kg, route oral; settings: in vivo
# [14] = tested on: Rattus norvegicus; test: Antilipolytic activity in Wistar rat assessed as reduction in plasma glycerol AUC (0 to 7 hrs) at 1 mg/kg, po by spectrophotometric analysis relative to control; assay type: functional; set-up: scale not given: the % may be the effect or the level left; method in brief: as §2
# Chain of Cholinesterase (Homo sapiens) (P06276 whole entry): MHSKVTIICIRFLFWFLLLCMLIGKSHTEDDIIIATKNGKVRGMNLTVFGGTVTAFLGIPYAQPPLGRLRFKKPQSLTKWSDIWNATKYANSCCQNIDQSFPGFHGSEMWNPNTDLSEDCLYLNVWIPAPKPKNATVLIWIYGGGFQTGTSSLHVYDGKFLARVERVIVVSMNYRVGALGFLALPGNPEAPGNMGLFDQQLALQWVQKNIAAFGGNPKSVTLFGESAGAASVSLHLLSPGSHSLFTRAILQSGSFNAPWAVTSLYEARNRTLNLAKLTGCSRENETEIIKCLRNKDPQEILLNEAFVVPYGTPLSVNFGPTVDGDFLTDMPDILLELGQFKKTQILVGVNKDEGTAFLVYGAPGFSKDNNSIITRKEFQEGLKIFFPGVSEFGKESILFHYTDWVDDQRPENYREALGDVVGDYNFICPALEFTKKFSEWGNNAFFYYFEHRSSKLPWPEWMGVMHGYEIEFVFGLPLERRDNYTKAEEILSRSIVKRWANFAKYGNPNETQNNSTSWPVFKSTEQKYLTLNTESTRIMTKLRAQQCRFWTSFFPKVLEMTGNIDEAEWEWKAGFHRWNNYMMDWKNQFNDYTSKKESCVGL
# Chain of Acetylcholinesterase (Homo sapiens) (P22303 whole entry): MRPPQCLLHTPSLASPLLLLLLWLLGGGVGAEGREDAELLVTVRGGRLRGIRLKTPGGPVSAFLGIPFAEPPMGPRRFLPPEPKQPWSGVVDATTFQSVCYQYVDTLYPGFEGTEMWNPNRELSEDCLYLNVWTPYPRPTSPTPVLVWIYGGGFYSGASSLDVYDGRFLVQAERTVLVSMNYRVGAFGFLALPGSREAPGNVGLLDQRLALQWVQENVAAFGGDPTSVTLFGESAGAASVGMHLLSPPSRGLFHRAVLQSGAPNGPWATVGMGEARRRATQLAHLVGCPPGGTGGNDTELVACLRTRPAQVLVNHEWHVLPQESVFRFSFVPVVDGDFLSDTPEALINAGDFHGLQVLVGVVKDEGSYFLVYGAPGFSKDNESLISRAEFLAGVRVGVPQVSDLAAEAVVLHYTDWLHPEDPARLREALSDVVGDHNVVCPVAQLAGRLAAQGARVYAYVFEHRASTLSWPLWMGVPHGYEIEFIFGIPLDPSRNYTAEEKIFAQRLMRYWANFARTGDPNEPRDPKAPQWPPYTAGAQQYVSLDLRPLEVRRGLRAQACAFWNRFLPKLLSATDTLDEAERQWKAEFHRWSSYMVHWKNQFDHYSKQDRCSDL
smiles,measurement,setting,value
O=C(Cc1ccccc1B(O)O)N1CCC(Oc2ccc(C(F)(F)F)nc2)CC1,IC50,[1],180 nM
same,inhibition,[2],6%
same,inhibition,[3],62%
O=C(Nc1ccc(Cl)cc1B(O)O)c1ccc(Oc2ccc(C(F)(F)F)cc2)nc1,IC50,[1],110 nM
same,"logD at 0.5 h, 200 µM",[4],4.3
same,solubility at 4 h,[5],1.8 µg/mL
same,solubility at 4 h,[6],1.5 µg/mL
same,solubility at 4 h,[7],12 µg/mL
O=C(Cc1ccccc1B(O)O)N1CCC(COc2ccc(C(F)(F)F)cn2)CC1,IC50,[1],260 nM
O=C(C(O)c1ccccc1B(O)O)N1CCC(Oc2ccc(C(F)(F)F)cn2)CC1 (configuration not stated),IC50,[1],280 nM
same,inhibition,[2],-4%
same,inhibition,[3],4%
O=C(Cc1ccc(Cl)cc1B(O)O)N1CCC(Oc2ccc(C(F)(F)F)cn2)CC1,IC50,[1],24 nM
same,inhibition,[2],8%
same,inhibition,[3],5%
O=C(Nc1ccccc1B(O)O)c1ccc(Oc2ccc(C(F)(F)F)cn2)cn1,IC50,[1],1100 nM
CN(C)C(=O)c1ccc(OC2CCN(C(=O)Cc3ccccc3B(O)O)CC2)nc1,IC50,[8],> 5000 nM
O=C(CCc1ccccc1B(O)O)N1CCC(Oc2ccc(C(F)(F)F)cn2)CC1,IC50,[1],1400 nM
O=C(Oc1ccc(Oc2ccc(C(F)(F)F)cn2)cc1)N1CCC(O)CC1,Activity,[9],Active
OB(O)c1ccccc1CN1CCC(Oc2ccc(C(F)(F)F)cn2)CC1,IC50,[1],1400 nM
O=C(Cc1ccccc1B(O)O)N1CCC(Oc2ccc(C(F)(F)F)cn2)CC1,IC50,[1],80 nM
same,inhibition,[2],7%
same,inhibition,[3],46%
O=C(Cc1ccccc1B(O)O)N1CCC(Oc2ccc(C(F)(F)F)cc2)CC1,IC50,[1],130 nM
same,inhibition,[2],9%
same,inhibition,[3],72%
O=C(Nc1ccccc1B(O)O)c1ccc(Oc2ccc(C(F)(F)F)cn2)cc1,IC50,[1],470 nM
same,"logD at 0.5 h, 200 µM",[4],3.2
O=C(Cc1ccc(F)cc1B(O)O)N1CCC(Oc2ccc(C(F)(F)F)cn2)CC1,inhibition,[2],7%
same,inhibition,[3],2%
same,"Papp at 4 h, 10000 µM",[10],> 50 ×10⁻⁶ cm/s
same,"Papp at 4 h, 10000 µM",[11],> 50 ×10⁻⁶ cm/s
same,"logD at 0.5 h, 200 µM",[4],3.7
same,solubility at 4 h,[5],190 µg/mL
same,solubility at 4 h,[6],84 µg/mL
same,solubility at 4 h,[7],99 µg/mL
same,Cmax,[12],650 ng/mL
same,AUC(0-t) at 7 h,[13],3180 ng·h/mL
same,Activity,[14],22%
COc1ccc(CC(=O)N2CCC(Oc3ccc(C(F)(F)F)cn3)CC2)c(B(O)O)c1,IC50,[1],45 nM
same,inhibition,[2],9%
same,inhibition,[3],-4%
